In the library only some 4.2% were active in any assay of this set; here they are far more common.
OX1R antag-1: OX1R (HCRTR1) antagonists, primary screen, fluorescence, CHO/OX1R cells, Fluo-8 calcium, orexin A; Fluo-8 calcium fluorescence; inhibition, % at 5 µM; Orexin/Hypocretin receptor type 1 (Homo sapiens), O43613; hit rate 0.43% among 330,000;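 active = inhibition above its plate's threshold, mean inhibition of all tested compounds on the plate plus 3 SD, cut at about 37% in these data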;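 note: 0% = orexin A challenge wells and 100% = SB-334867-A antagonist wells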
TAAR1 ag: human TAAR1 agonists, primary screen, Fluo-8 calcium fluorescence, CHO RD-HGA16 cells; vehicle wells 0%, saturating PEA agonist 100%; activation, % at 3 µM; hit rate 0.99% among 360,000; AID 624467, 2012;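 active = activation above the mean activation of all test compounds in the run plus 3 SD, cut at about 38% in these data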
Target sequence (Q96RJ0 whole entry, looked up): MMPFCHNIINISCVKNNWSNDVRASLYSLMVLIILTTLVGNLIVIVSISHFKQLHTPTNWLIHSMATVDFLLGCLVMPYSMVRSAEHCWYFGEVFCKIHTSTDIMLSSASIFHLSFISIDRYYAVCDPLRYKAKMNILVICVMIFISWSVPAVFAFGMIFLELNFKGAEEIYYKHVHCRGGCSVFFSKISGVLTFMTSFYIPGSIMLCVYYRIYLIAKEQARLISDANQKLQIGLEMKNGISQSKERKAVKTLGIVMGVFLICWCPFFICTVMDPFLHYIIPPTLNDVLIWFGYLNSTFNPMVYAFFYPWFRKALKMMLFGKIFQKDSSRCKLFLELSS
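Test system: RD-HGA16 (CHO) cells co-expressing Gα16 and hTAAR1 | Doses: Single dose, 3 µM | Schedule: 17-24 h seeding, 75 min 37 °C dye, 30 min RT | Evaluation: % activation from peak over basal fluorescence ratio, DMSO-to-PEA scaled | Technique: Kinetic Fluo-8 calcium fluorescence | Benchmarks: Low control DMSO, high control PEA (EC100)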
OX1R antag-2: antagonists of human orexin 1 receptor (OX1R); OX1R-expressing cells, FRET antagonist read-out; inhibition, % at 6.6 µM; hit rate 1.8% among 330,000; in the data active = inhibition mostly above about 38%, no sharp cut-off; inactive = mostly below about 40%;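 note: 0% = agonist challenge alone and 100% = reference antagonist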
CHO parental Ca: ATP-evoked calcium signal inhibitors, parental CHO, primary screen, counter-screen for OX1R antagonist project, cell-based, fluorescence, Fluo-8 calcium dye. parental CHO-K1, ATP-induced calcium, Fluo-8 fluorescence. hit rate 0.63% among 330,000. inhibition, % at 5.6 µM;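 active = inhibition above that plate's mean sample inhibition plus 3 SD, cut at about 26% in these data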;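 note: 0% = ATP-challenged DMSO wells and 100% = DMSO wells without ATP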
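Assay system – parental CHO cells · Reagent – ATP stimulus · Detection – intracellular calcium via Fluo-8 no-wash fluorescent dye · Evaluation – percent inhibition of ATP-evoked calcium rise, normalized to controls · Controls – ATP wells versus no-ATP DMSO wells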
GalR3 antagonist: GalR3 antagonists in HEK293 cells, primary screen, cell-based, fluorescence readout. Galanin receptor type 3 (Homo sapiens), O60755. HEK293 GalR3-CNG cAMP membrane potential fluorescence; galR3 body fused to GalR1 C-terminus. inhibition, % at 3 µM. hit rate 0.44% among 360,000;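 active = inhibition above the screen-wide average plus 3 SD, cut at about 13% in these data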;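 note: forskolin and galanin both at EC90 stimulate the cells; cAMP rise reported by CNG channel membrane potential dye signal; 0% = forskolin plus galanin with DMSO and 100% = forskolin alone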
Target sequence (O60755 1-299 limits assumed): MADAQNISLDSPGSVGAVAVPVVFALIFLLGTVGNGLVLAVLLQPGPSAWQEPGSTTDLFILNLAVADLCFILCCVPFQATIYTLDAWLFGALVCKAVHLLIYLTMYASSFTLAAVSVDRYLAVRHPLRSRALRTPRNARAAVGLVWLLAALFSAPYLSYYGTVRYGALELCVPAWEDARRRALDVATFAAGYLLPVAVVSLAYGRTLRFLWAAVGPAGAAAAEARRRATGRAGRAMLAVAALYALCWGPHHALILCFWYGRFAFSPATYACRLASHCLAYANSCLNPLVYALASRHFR
TAAR1 antag: human TAAR1 antagonists, primary screen, Fluo-8 calcium fluorescence, CHO RD-HGA16 cells | Trace amine-associated receptor 1 (Homo sapiens), Q96RJ0 | hit rate 1.5% among 360,000 | antagonist | inhibition, % at 3 µM;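 active = inhibition above a per-plate cutoff, the mean inhibition of test compounds on that plate plus 3 SD, cut at about 49% in these data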;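 note: 0% = DMSO plus EC80 beta-PEA response and 100% = DMSO alone without agonist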
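System: CHO RD-HGA16 cells bearing hTAAR1. Reagent: EC80 β-phenethylamine stimulus. Schedule: seeding 17-24 h prior, 75-min 37 °C, 30-min RT dye loading. Signal: Fluo-8 intracellular calcium dye fluorescence, real-time kinetic reads. Read-out: % inhibition from peak post-agonist over basal fluorescence ratio. Benchmarks: vehicle wells and EC80 agonist wells. Replicates: n of 1.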
An asterisk follows results filed as active.

For COC(=O)CSc1nc(N2CCCCC2)c2c(c1C#N)CCCC2 the results were OX1R antag-1 -9.9, TAAR1 ag 6.8, OX1R antag-2 33.4, CHO parental Ca 13.9, GalR3 antagonist -6.0 and TAAR1 antag -0.6.
`O=C1/C(=N\S(=O)(=O)c2cccs2)C([n+]2ccc(CCCc3ccccc3)cc2)=C([O-])c2ccccc21` gave OX1R antag-1 -20.7, TAAR1 ag 0.3, OX1R antag-2 25.7, CHO parental Ca -54.9, GalR3 antagonist -2.1 and TAAR1 antag -9.4.
Oc1ccc(C[C@H]2CNCCN2CCC23CC4CC(CC(C4)C2)C3)cc1 was read as OX1R antag-1 9.4, TAAR1 ag 35.8, OX1R antag-2 20.8, CHO parental Ca 8.1, GalR3 antagonist 1.0 and TAAR1 antag -12.7.
NC(Cc1ccc(Cl)cc1)c1csc(Nc2ccc(C(=O)c3ccccc3)cc2)n1 (stereo unspecified) was read as TAAR1 ag 33.3, GalR3 antagonist -5.5 and TAAR1 antag 44.3.
Screening OC(c1ccccc1)(c1ccccc1)C1CCN(CCCOc2ccc(F)cc2)CC1 returned TAAR1 ag 39.1*, GalR3 antagonist -7.2 and TAAR1 antag 26.5.
Screening Cc1ccc2nc(NC(=O)C3CCCN(S(=O)(=O)c4cccc5nsnc45)C3)sc2c1 (stereo unspecified) returned OX1R antag-1 -14.1, TAAR1 ag 6.0, OX1R antag-2 56.6, CHO parental Ca -16.9, GalR3 antagonist -5.7 and TAAR1 antag 26.0.
`Cc1cc(C)c(C(=O)NC2CCCc3c2cnn3-c2cccc(C)c2C)o1` (stereo unspecified) gave OX1R antag-1 1.8, TAAR1 ag 3.4, OX1R antag-2 58.8*, CHO parental Ca -16.9, GalR3 antagonist -6.0 and TAAR1 antag -24.2.
O=C(Nc1c2c(nn1-c1ccc(Cl)cc1)CS(=O)(=O)C2)C1CC1 was read as OX1R antag-1 -8.3, TAAR1 ag 0.2, OX1R antag-2 11.7, CHO parental Ca 0.6, GalR3 antagonist -0.1 and TAAR1 antag -3.5.
For Cc1n[nH]c(=O)c2c(NC(=O)CSc3nncs3)oc(C)c12 the results were OX1R antag-1 -9.1, TAAR1 ag 2.2, OX1R antag-2 47.7*, CHO parental Ca -3.2, GalR3 antagonist -0.7 and TAAR1 antag -19.9.
CC(NC(=O)/C(C#N)=C/c1ccc(Cl)c([N+](=O)[O-])c1)c1ccccc1 (stereo unspecified) was read as OX1R antag-1 -28.5, TAAR1 ag 38.6*, OX1R antag-2 27.8, CHO parental Ca -9.8, GalR3 antagonist -6.9 and TAAR1 antag 20.5.
COc1cc2ccccc2cc1C(=O)OCc1nc2ccsc2c(=O)[nH]1 was read as OX1R antag-1 -7.3, TAAR1 ag 7.0, OX1R antag-2 34.9*, CHO parental Ca -21.7, GalR3 antagonist -4.7 and TAAR1 antag 24.9.
`C[C@H](CO)N1C[C@H](C)[C@@H](CN(C)S(=O)(=O)c2ccc3c(c2)OCCCO3)OCc2cnnn2CCCC1=O` gave TAAR1 ag 1.5, GalR3 antagonist -7.0 and TAAR1 antag 9.8.
For COc1ccc(C)cc1NS(=O)(=O)c1ccc2c(c1)NC(=O)C(C)S2 (stereo unspecified) the results were OX1R antag-1 -4.1, TAAR1 ag 4.6, OX1R antag-2 34.1, CHO parental Ca -6.2, GalR3 antagonist -8.0 and TAAR1 antag 19.6.
For O=C(CNC(=O)c1ccccc1)NCC(=O)OCC(=O)c1ccc([N+](=O)[O-])cc1 the results were OX1R antag-1 -5.4, TAAR1 ag 5.0, OX1R antag-2 54.4*, CHO parental Ca -3.5, GalR3 antagonist 0.4 and TAAR1 antag 13.1.
`Cc1ccc(OCC(=O)Nc2cccc(S(=O)(=O)N3CCCCC3)c2)c([N+](=O)[O-])n1` gave OX1R antag-1 -28.4, TAAR1 ag 5.4, OX1R antag-2 2.8, CHO parental Ca -16.2, GalR3 antagonist -2.2 and TAAR1 antag -16.7.
O=C(Nc1ccc2oc(-c3cccnc3)nc2c1)c1ccc2c(c1)OCCO2 was read as OX1R antag-1 -14.0, TAAR1 ag 5.6, OX1R antag-2 10.4, CHO parental Ca -6.8, GalR3 antagonist -5.3 and TAAR1 antag 26.9.
Screening COc1ccc2ccccc2c1CNCc1ccc(C)cc1 returned OX1R antag-1 -15.5, TAAR1 ag 16.8, OX1R antag-2 -6.8, CHO parental Ca -20.4, GalR3 antagonist -14.8 and TAAR1 antag 2.5.
`COc1ccc(C(=O)/C=C/c2ccc(N(C)C)cc2)c(OC)c1` gave OX1R antag-1 111.8*, TAAR1 ag 72.9*, OX1R antag-2 83.3*, CHO parental Ca 59.0*, GalR3 antagonist -2.8 and TAAR1 antag 51.5*.
For O=C(COC(=O)c1ccc([N+](=O)[O-])s1)Nc1ccccc1 the results were OX1R antag-1 5.7, TAAR1 ag 2.4, OX1R antag-2 71.5*, CHO parental Ca -2.3, GalR3 antagonist -12.1 and TAAR1 antag 11.4.
`CC(CC#CCN1CCOCC1)OCCC#N` (stereo unspecified) gave OX1R antag-1 -12.5, TAAR1 ag 1.0, OX1R antag-2 9.4, CHO parental Ca -3.3, GalR3 antagonist -0.9 and TAAR1 antag -13.3.
O=C(COC(=O)C1CC2C=CC1C2)Nc1cccc(S(=O)(=O)N2CCCCCC2)c1 (stereo unspecified) was read as OX1R antag-1 4.3, TAAR1 ag 8.3, OX1R antag-2 21.1, CHO parental Ca 33.0*, GalR3 antagonist -4.0 and TAAR1 antag 67.7*.
`Cc1cc(C(F)(F)F)n(-c2nc(C(=O)O)cs2)n1` gave OX1R antag-1 -11.9, TAAR1 ag 2.2, OX1R antag-2 20.9, CHO parental Ca -2.1, GalR3 antagonist -4.6 and TAAR1 antag -4.1.
CN1/C(=C\C(=O)c2ccco2)C(C)(C)c2ccccc21 was read as OX1R antag-1 21.4, TAAR1 ag 1.8, OX1R antag-2 32.6, CHO parental Ca 70.9*, GalR3 antagonist -5.8 and TAAR1 antag 57.5*.
C[C@H]1CN([C@@H](C)CO)C(=O)c2cc(NC(=O)C3CCCCC3)ccc2O[C@H]1CN(C)CC1CCCCC1 was read as OX1R antag-1 -24.3, TAAR1 ag 1.7, OX1R antag-2 4.4, CHO parental Ca -18.8, GalR3 antagonist 1.4 and TAAR1 antag 2.6.
FC(F)Oc1ccc(NC(=S)NCc2ccccc2)cc1Cl was read as OX1R antag-1 9.2, TAAR1 ag 6.2, OX1R antag-2 13.9, CHO parental Ca 34.0*, GalR3 antagonist -4.4 and TAAR1 antag 28.0.
For CSc1cccc(NC(=O)/C=C/c2ccc(Cl)cc2)c1 the results were OX1R antag-1 6.3, TAAR1 ag 3.8, OX1R antag-2 91.5*, CHO parental Ca -12.0, GalR3 antagonist -5.2 and TAAR1 antag 45.0.

From PubChem BioAssay
